{"source": "ChEMBL document CHEMBL1221214", "about": "“Cytosporone B is an agonist for nuclear orphan receptor Nur77” (Nat Chem Biol, 2008)", "key": {"[1]": {"target": "Nuclear receptor subfamily 4 group A member 1 (Mus musculus) (UniProt P12813)", "sequence (P12813 whole entry)": "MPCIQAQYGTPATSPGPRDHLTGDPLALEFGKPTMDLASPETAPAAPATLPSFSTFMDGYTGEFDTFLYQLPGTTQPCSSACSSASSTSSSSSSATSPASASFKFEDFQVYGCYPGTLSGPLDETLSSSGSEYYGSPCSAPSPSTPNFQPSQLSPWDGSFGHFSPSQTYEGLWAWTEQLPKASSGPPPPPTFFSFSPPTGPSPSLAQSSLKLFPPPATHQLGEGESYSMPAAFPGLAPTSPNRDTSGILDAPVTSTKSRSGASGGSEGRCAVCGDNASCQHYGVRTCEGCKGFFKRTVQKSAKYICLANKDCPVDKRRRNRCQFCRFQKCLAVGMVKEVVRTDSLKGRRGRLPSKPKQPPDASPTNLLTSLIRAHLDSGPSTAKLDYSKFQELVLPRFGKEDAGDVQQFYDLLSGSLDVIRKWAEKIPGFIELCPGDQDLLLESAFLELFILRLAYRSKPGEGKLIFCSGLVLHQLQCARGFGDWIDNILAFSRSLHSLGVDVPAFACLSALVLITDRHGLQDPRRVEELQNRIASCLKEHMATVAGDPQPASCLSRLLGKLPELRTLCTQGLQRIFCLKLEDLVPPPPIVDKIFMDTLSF", "assay": "Agonist activity at Nur77 in Nr4a1 deficient mouse C57BL/6 assessed as glucose-6-phosphatase mRNA at 50 mg/kg, ip by real-time PCR analysis", "assay_type": "functional, organism-based", "parameters": "dose 50 mg/kg"}, "[2]": {"target": "Nuclear receptor subfamily 4 group A member 1 (Mus musculus) (UniProt P12813)", "assay": "Agonist activity at Nur77 in wild-type mouse C57BL/6 assessed as glucose-6-phosphatase mRNA at 50 mg/kg, ip within 30 mins by real-time PCR analysis relative to control", "assay_type": "functional, organism-based", "parameters": "dose 50 mg/kg"}, "BGC-823": {"system": "BGC-823", "assay": "Antitumor activity against human BGC823 cells expressing si-Nur77 xenografted in athymic nude mouse BALB/c assessed as apoptotic cells by TUNEL assay", "assay_type": "functional", "summary_of_the_method": "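Tumors from the subcutaneous BGC-823 xenograft nude mice (wild-type, si-Nur77 or si-Ctrl cells; Csn-B 13 mg kg-1 ip twice weekly or DMSO for 4 weeks) were sectioned and apoptotic cells detected by TUNEL assay.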"}}, "note": "Activity calls are given as the source filed them. The rule behind the calls is not given here."}
{"smiles": "CCCCCCCC(=O)c1c(O)cc(O)cc1CC(=O)OCC", "note": "[CYTOSPORONE B]", "values": [{"measurement": "Activity", "setting": "[1]", "value": "inactive"}, {"measurement": "Activity", "setting": "[2]", "value": "Active"}, {"measurement": "Activity", "setting": "BGC-823", "value": "Active"}]}
